# Only some compounds are listed: those with a hit (about 1.9% of all), similar ones and a draw of the others.
# VIM-2 inhibitor: inhibitors of Pseudomonas aeruginosa VIM-2 metallo-beta-lactamase; purified VIM-2, nitrocefin hydrolysis, epi-absorbance fluorescence; inhibition, % at 5.6 µM; 290,000 tested, 0.89% active;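 active = inhibition above the mean of all tested compounds plus 3 SD, cutoff set per screening run, cut at about 7.5% in these data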;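 also: red hydrolysis product quenches plate fluorescence so inhibitors raise well fluorescence; 0% = enzyme with DMSO and 100% = DMSO without enzyme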
# p-CIP stab down: compounds decreasing mouse p/CIP protein stability. Q05BA5. F442A p/CIP-EGFP cells, EGFP fluorescence, 16 h. decrease of EGFP signal, % at 10 µM. 290,000 tested, 0.01% active;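 active = EGFP signal decrease of at least 30% at 10 µM or well 3 SD below plate mean, unless failing retest; inactive = the rest, including hits failing retest or dose response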
# SUMO HTRF inh: inhibitors of human SUMOylation (UBC9). P63279. HTRF SUMOylation assay, SAE1/SAE2 + UBC9, in vitro. inhibition, % at 35 µM. 290,000 tested, 0.36% active; in the data active = inhibition above about 50%, passing the limit was not always enough
# T cell HTS: T cell immune modulation candidate | 2C CD8+ T cell-vesicle binding, flow cytometry; active compounds read low | 330,000 tested, 0.068% active | response (vesicle binding), % at 7 µM | AID 2052;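 active = response, share of CD8 T cells binding vesicles, and their 90th percentile fluorescence all below set limits, cut at about 80% in these data, passing the limit was not always enough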;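 also: values below 100% mean blocked vesicle binding to the CD8+ T cells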
#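 Benchmarks: naked versus QL9-loaded vesicles / Assay system: purified 2C TCR transgenic mouse naive CD8+ T cells / Technique: high-throughput flow cytometry with anti-B7-1 and anti-CD8 staining / Timing: Cell–vesicle co-incubation 1.5 h at 37 °C, staining 20 min on ice / Read-out: percent CD8+ FL2 mean versus row control / Probe or stimulus: QL9-loaded Drosophila micro-vesicles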
# IMP-1 inh-1: inhibitors of Pseudomonas aeruginosa IMP-1 metallo-beta-lactamase. purified IMP-1, nitrocefin hydrolysis, epi-absorbance fluorescence. inhibition, % at 5.6 µM. 290,000 tested, 0.45% active. AID 1556;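 active = inhibition above the mean plus 3 SD of all compounds in the same screening run, cut at about 4.5% in these data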;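 also: 0% = IMP-1 with DMSO and 100% = DMSO wells lacking enzyme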
#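 Assay system: purified recombinant IMP-1 beta-lactamase. Input: IMP-1 0.2 nM before substrate addition. Buffer or medium: Zinc- and detergent-supplemented HEPES buffer, pH 7.1. Schedule: 25 °C, 15 min preincubation, 25 min reaction. Signal: Epi-absorbance fluorescence, 480 nm excitation, 530 nm emission. Evaluation: percent inhibition from optical density relative to buffer-blank wells.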
# Fh CTSL1 inh: counter-screen for PFM18AAP inhibitors: inhibitors of F. hepatica cathepsin L1; recombinant F. hepatica cathepsin L1, Z-Leu-Arg-MCA fluorescence; inhibition, % at 5.96 µM; 300,000 tested, 0.49% active;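 active = inhibition above the mean of all tested compounds plus 3 SD, set per screening campaign, cut at about 17% in these data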;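 also: 0% = plate median of test compound wells and 100% = 1 µM Z-Phe-Ala-diazomethylketone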
# IMP-1 inh-2: blocks IMP-1 metallo-beta-lactamase in VIM-2 selectivity screen | shares compounds with VIM-2 inhibitor | 1,300 tested, under 10 active | inhibition, % at 5.6 µM | purified IMP-1, nitrocefin hydrolysis, epi-absorbance fluorescence; call rule not given here;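 also: 0% = enzyme with vehicle and 100% = vehicle without enzyme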
# VIM-2 FRET ctr: inhibits VIM-2 in FRET assay to exclude epi-absorbance artifacts | shares compounds with VIM-2 inhibitor | purified VIM-2, CCF2 FRET substrate hydrolysis | inhibition, % at 5.6 µM | 1,300 tested, 23% active | AID 1857;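 active = inhibition above the mean of all tested compounds plus 3 SD, cut at about 19% in these data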;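 also: 0% = VIM-2 plus DMSO and 100% = no enzyme wells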
# TEM-1 counter-1: TEM-1 inhibition, counter-screen for VIM-2 inhibitors; 1,300 tested, 3% active; AID 1866; shares compounds with VIM-2 inhibitor; inhibition, % at 5.6 µM; Purified TEM-1, nitrocefin hydrolysis, epi-absorbance fluorescence;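 active = inhibition above that campaign's mean inhibition plus 3 SD, cut at about 0.46% in these data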;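 also: 0% = TEM-1 with DMSO and 100% = TEM-1 with 100 µM potassium clavulanate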
# VIM-2 inh conf: confirmation of P. aeruginosa VIM-2 metallo-beta-lactamase inhibitors | shares compounds with VIM-2 inhibitor | purified VIM-2, nitrocefin hydrolysis, epi-absorbance | inhibition, % at 5.6 µM | 1,300 tested, 96% active;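 active = inhibition of the VIM-2 beta-lactamase enzyme above about 11% from the earlier first-round screen, limit read from the data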;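 also: 0% = VIM-2 with DMSO and 100% = buffer wells without enzyme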
# VIM-2 confirm: VIM-2 inhibition, confirmation assay | shares compounds with IMP-1 inh-1 | 200 tested, 73% active | purified VIM-2 enzyme, nitrocefin absorbance | AID 1860 | inhibition, % at 5.6 µM; in the data active = inhibition above about 8%;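 also: 0% = enzyme with vehicle and 100% = no enzyme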
# TEM-1 counter-2: blocks E. coli TEM-1 beta-lactamase, VIM-2 IMP-1 counter-screen | shares compounds with IMP-1 inh-1 | nitrocefin absorbance inhibition | inhibition, % at 5.6 µM | 200 tested, 50% active | AID 2184; in the data active = inhibition above about 0.66%
# IMP-1 inh conf: confirmation of P. aeruginosa IMP-1 metallo-beta-lactamase inhibitors; shares compounds with IMP-1 inh-1; purified IMP-1 enzyme, absorbance substrate hydrolysis; inhibition, % at 5.6 µM; 200 tested, 60% active; in the data active = inhibition above about 4.9%;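 also: 0% = enzyme with vehicle and 100% = vehicle without enzyme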
# * marks the source's active call; other numbers are inactive results; i = inactive; nt = no result shown.
SMILES,VIM-2 inhibitor,p-CIP stab down,SUMO HTRF inh,T cell HTS,IMP-1 inh-1,Fh CTSL1 inh,IMP-1 inh-2,VIM-2 FRET ctr,TEM-1 counter-1,VIM-2 inh conf,others
CC(C)CNC(=O)c1ccc2c(c1)C(=O)N(Cc1ccco1)C2=O,3,-9,10,382,2,4,nt,nt,nt,nt,
Nc1ccc2nc3c(=O)n(CCc4ccccc4)c(=O)[nH]c3nc2c1,9.1*,-31,68*,549,11*,0,nt,nt,nt,nt,VIM-2 confirm=19*;TEM-1 counter-2=33*;IMP-1 inh conf=18*
Cc1c(OCC(=O)N2CCC(C(N)=O)CC2)ccc2c3c(c(=O)oc12)CCCC3,12*,0,13,339,-1,0,-3,-3,-15,19*,
C/C(Cl)=C\Cn1c(NCCCn2ccnc2)nc2c1c(=O)n(C)c(=O)n2C,31*,-16,29,278,-5,-2,-4,-3,-7,49*,
COc1ccc(-c2nc(C#N)c(NCCCN(C)C)o2)cc1OC,12*,-12,11,607,3,6,-2,1,-6,27*,
CCOC(=O)CSc1nc(-c2ccccn2)ncc1OC,17*,0,10,422,-5,10,-4,-25,-4,25*,
Cc1ccc(NC(=O)COC(=O)c2ccc(=O)n(Cc3ccccc3)n2)cc1F,nt,nt,nt,436,nt,13,nt,nt,nt,nt,
CC1(C)Cc2c(c(-c3ccco3)nc3sc4c(NCCN5CCOCC5)ncnc4c23)CO1,-3,-14,29,136,1,5,nt,nt,nt,nt,
COc1ccccc1NC(=S)NCc1ccc2c(c1)cc(C)n2C,-1,-21,-7,302,-3,0,nt,nt,nt,nt,
Cc1ccc(C(C(=O)NC2CCCC2)N(C(=O)CNC(=O)c2ccco2)c2ccccc2)o1 (stereo not given),-1,-17,22,590,-2,0,nt,nt,nt,nt,
Cc1ccc(-c2nn(C)c(=O)c3ccccc23)cc1S(=O)(=O)NCCN(C)C,37*,-4,11,193,-3,2,-4,-1,-6,51*,
COc1ccc(OC)c(Nc2cc(C)nc3nc(C)nn23)c1,15*,-16,4,263,-4,1,-3,-2,-4,30*,
CC1CCN(C(=O)CCc2nnc3ccc(NCCCN4CCCC4=O)nn23)CC1,-2,12,4,146,-6,4,nt,nt,nt,nt,
CCC(C)NC(=O)c1ccc2c(Cl)c3c(nc2c1)CCC3 (stereo not given),2,0,18,206,-1,4,nt,nt,nt,nt,
O=C1c2cccc3cccc(c23)C(=O)N1CC1CCN(CC(O)COCc2ccc3c(c2)OCO3)CC1 (stereo not given),16*,-9,-4,203,-1,1,-3,-5,-6,24*,
CCN(C[C@H]1N[C@@](Cc2ccccc2)(C(=O)OC)[C@H]2C(=O)N(Cc3ccccc3)C(=O)[C@@H]12)C(=O)COc1ccccc1,nt,nt,nt,128,nt,nt,nt,nt,nt,nt,
CCCN1C(=O)/C(=C2\SC(N3CCCCC3)=NC2=O)c2ccccc21,-2,-12,4,383,-2,8,nt,nt,nt,nt,
Cc1cc(-c2nn3c(-c4ccccc4)nnc3s2)c2ccccc2n1,13*,10,9,318,-4,3,-3,10,-4,35*,
NC(=S)NN=C1c2cc(OCCN3CCOCC3)ccc2-c2ccc(OCCN3CCOCC3)cc21,59*,-11,2,217,-3,12,-3,-3,-11,71*,
COc1ccc(-c2n[nH]c(=S)n2-c2ccc3c(c2)OCCO3)cc1,13*,-4,-8,250,-5,2,-3,34*,-8,19*,
CCN(CC)CCNc1ccc(CO)c2sc3ccccc3c(=O)c12,24*,-4,2,665,-3,2,1,-1,-8,35*,
CCCn1c(N)c(N(CCOC)C(=O)CSCC(=O)Nc2ccc(OC)cc2)c(=O)[nH]c1=O,nt,nt,nt,455,nt,1,nt,nt,nt,nt,
CCCCCCc1c(C)c2ccc(OCC(=O)N3CCC[C@H]3C(=O)O)c(C)c2oc1=O,-4,3,13,221,-2,3,nt,nt,nt,nt,
COc1cc(CNCCNCC(C)O)ccc1OCc1ccc(Cl)nc1 (stereo not given),39*,-4,9,405,-3,3,-4,-2,-4,32*,
COc1ccc(N(C)S(=O)(=O)c2ccc3c(c2)CCN3C(=O)C2CC2)c(OC)c1,-1,-12,-3,261,-2,-7,nt,nt,nt,nt,
SMILES,VIM-2 inhibitor,p-CIP stab down,SUMO HTRF inh,T cell HTS,IMP-1 inh-1,Fh CTSL1 inh,IMP-1 inh-2,VIM-2 FRET ctr,TEM-1 counter-1,VIM-2 inh conf,others
Cn1c2ccccc2c(=O)c2ccc(F)cc21,13*,-9,20,632,-4,0,-2,-22,-10,24*,
COc1ccc(OC)c(-n2c(=S)[nH]c3cc(C(=O)N4CCN(c5ccccc5)CC4)ccc3c2=O)c1,-3,-6,12,249,-4,4,nt,nt,nt,nt,
O=[n+]1c2c(n([O-])c3ccccc31)CCCC2,13*,7,8,470,35*,0,nt,nt,nt,nt,VIM-2 confirm=0;TEM-1 counter-2=-1;IMP-1 inh conf=-3
C=CCn1c(=NC(=O)c2sc3ccccc3c2Cl)sc2cc(S(N)(=O)=O)ccc21,-1,-5,34,i,-2,-1,nt,nt,nt,nt,
O=C(CSc1nnc(NC(=O)c2ccccc2F)s1)NC1CCCC1,13*,-2,1,156,-3,4,-3,24*,-5,15*,
O=c1[nH]c(SCc2n[nH]c(=S)n2-c2ccccc2)nc2ccccc12,28*,4,12,263,-3,2,-1,55*,0,40*,
CCc1cc(=O)oc2c3c(cc(OCC(=O)NCCCn4ccnc4)c12)OC(C)(C)CC3,46*,4,32,530,-4,2,-3,-10,-2,55*,

# Compound activity as filed in PubChem BioAssay.
